Drawing on ChEMBL document CHEMBL3808372, “Identification of quinones as novel PIM1 kinase inhibitors” (Bioorg Med Chem Lett, 2016), this text covers Activity and % of MOE kinase hits for one compound.

The target in test [1] is Macrophage colony-stimulating factor 1 receptor (Homo sapiens) (UniProt P07333). Briefly: Inhibition of human CSF1R (564 to 939 amino acid residues) assessed as enzyme activity at 10 uM by KINOMEScan assay expressed in bacterial system assessed as enzyme activity at 10 uM by KINOMEScan assay. More on the design: scale not given: the % may be the effect or the level left. The gist of the method: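 Competition binding screen on a 100-kinase KINOMEscan panel, compound tested at a single 10 μM concentration. Primary binding read-out expressed as % Ctrl = (test compound signal − positive control signal)/(negative control signal − positive control signal) × 100, with lower values meaning stronger binding.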

Test [2] deals with Mitogen-activated protein kinase 3 (Homo sapiens) (UniProt P27361). Nature of the test: Inhibition of full length human ERK1 expressed in bacterial system assessed as enzyme activity at 10 uM by KINOMEScan assay. Also on record: scale not given: the % may be the effect or the level left. The gist of the method:
(§1)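 Commercial KINOMEscan binding panel of 100 kinases, test compound at 10 μM. Results are primary-screen binding interactions expressed as % Ctrl = (test compound signal − positive control signal)/(negative control signal − positive control signal) × 100. Lower % Ctrl means stronger binding.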

The target in test [3] is Mast/stem cell growth factor receptor Kit (Homo sapiens) (UniProt P10721). Nature of the test: Inhibition of human KIT (571 to 952 amino acid residues) expressed in bacterial system assessed as enzyme activity at 10 uM by KINOMEScan assay. Also on record: scale not given: the % may be the effect or the level left. The gist of the method: as §1
The target of test [4] is Serine/threonine-protein kinase pim-1 (Homo sapiens, UniProt P11309). Nature of the test: Share of MOE computational kinase hits for Pim family.
Sequence of Serine/threonine-protein kinase pim-1 (P11309 whole entry, looked up): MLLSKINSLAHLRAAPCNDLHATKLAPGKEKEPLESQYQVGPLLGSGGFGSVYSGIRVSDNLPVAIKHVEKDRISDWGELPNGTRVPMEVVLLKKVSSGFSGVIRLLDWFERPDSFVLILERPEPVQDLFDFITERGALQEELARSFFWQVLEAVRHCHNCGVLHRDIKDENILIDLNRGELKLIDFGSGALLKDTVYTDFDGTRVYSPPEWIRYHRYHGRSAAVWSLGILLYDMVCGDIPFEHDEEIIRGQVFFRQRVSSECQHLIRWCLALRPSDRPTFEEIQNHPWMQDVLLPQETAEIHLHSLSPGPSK

Sequence of Mitogen-activated protein kinase 3 (Homo sapiens) (P27361 whole entry): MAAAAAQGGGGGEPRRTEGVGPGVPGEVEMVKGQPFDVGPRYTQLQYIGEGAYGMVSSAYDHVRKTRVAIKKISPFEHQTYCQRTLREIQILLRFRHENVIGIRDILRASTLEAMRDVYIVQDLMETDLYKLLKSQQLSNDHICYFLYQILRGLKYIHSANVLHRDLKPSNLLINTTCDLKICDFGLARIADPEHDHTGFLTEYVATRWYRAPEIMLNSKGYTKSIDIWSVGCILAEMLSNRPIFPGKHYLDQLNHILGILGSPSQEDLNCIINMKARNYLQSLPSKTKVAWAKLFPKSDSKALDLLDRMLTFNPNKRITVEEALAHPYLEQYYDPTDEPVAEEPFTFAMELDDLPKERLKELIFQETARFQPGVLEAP
Sequence of Macrophage colony-stimulating factor 1 receptor (Homo sapiens) (P07333 whole entry, the tested form may be a part): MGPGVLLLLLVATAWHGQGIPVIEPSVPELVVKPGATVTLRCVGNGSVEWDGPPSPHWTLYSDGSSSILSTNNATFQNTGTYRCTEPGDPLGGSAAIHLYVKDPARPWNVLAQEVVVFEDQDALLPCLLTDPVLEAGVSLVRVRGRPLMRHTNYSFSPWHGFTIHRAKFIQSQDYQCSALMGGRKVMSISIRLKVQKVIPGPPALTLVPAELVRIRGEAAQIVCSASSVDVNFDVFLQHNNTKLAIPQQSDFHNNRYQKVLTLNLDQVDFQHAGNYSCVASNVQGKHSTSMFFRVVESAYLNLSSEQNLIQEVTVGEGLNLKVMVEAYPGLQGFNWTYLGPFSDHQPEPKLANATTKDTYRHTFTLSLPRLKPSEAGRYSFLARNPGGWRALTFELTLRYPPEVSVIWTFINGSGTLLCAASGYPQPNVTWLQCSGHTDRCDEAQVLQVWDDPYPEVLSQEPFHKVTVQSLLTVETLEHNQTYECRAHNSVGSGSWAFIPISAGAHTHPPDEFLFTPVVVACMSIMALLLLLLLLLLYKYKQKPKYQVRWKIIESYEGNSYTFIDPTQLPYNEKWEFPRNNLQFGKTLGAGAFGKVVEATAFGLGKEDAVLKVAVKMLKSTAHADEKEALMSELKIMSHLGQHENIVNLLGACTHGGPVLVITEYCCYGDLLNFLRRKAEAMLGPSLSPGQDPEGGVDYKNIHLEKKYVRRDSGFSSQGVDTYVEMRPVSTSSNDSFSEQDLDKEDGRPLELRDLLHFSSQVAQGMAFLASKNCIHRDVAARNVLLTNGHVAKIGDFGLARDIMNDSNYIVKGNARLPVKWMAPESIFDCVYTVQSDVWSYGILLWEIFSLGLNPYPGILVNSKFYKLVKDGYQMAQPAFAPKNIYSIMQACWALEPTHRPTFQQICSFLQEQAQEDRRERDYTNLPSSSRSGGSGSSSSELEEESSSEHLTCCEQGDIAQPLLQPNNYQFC
Sequence of Mast/stem cell growth factor receptor Kit (Homo sapiens) (P10721 whole entry, the tested form may be a part): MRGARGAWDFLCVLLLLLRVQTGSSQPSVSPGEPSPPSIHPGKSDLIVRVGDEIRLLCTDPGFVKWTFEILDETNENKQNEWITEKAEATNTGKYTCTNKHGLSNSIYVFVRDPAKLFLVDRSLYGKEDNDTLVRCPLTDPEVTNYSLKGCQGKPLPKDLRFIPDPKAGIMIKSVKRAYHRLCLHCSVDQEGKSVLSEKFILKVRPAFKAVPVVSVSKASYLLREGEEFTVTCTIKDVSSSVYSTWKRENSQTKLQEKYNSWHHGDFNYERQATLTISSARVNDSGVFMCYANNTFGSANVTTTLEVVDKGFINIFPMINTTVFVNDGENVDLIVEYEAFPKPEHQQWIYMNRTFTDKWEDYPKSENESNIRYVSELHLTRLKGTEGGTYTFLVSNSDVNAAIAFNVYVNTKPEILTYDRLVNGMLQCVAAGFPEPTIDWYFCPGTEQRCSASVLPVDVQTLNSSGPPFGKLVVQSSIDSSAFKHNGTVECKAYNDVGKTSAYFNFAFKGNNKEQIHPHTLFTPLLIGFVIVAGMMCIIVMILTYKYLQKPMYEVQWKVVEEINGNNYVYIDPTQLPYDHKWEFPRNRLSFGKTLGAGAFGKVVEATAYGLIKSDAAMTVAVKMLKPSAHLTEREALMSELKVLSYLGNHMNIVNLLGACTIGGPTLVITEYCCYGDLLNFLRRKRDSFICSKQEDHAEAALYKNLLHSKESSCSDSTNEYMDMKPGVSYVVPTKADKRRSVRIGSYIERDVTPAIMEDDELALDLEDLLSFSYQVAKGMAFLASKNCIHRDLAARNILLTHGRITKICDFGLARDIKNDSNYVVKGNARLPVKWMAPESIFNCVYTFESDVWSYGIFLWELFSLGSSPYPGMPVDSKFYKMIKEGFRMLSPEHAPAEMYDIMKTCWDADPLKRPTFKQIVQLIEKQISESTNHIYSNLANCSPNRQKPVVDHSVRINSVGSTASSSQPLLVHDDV

`O=C1C2=C(C(=O)c3c(O)ccc(O)c31)[C@@H](O)[C@@H](O)[C@@H](O)C2`: the Activity was determined as 77% in test [1], 100% in test [2] and 76% in test [3]. For the same compound, the % of MOE kinase hits in test [4] came to 29%.
